Results reported in ChEMBL document CHEMBL1156862, “Synthesis of C-glycoside analogues of beta-galactosamine-(1-->4)-3-O-methyl-D-chiro-inositol and assay as activator of protein phosphatases PDHP and PP2Calpha” (Bioorg Med Chem, 2010).
Activity calls are given as the source filed them. The rule behind the calls is not given here.

Key:
[1] = target: T1, Protein phosphatase 1A (Mus musculus) (UniProt P49443); experiment: Activation of mouse recombinant GST-tagged PP2Calpha assessed as phosphate release using para-Nitrophenyl phosphate substrate
T1 sequence (whole entry): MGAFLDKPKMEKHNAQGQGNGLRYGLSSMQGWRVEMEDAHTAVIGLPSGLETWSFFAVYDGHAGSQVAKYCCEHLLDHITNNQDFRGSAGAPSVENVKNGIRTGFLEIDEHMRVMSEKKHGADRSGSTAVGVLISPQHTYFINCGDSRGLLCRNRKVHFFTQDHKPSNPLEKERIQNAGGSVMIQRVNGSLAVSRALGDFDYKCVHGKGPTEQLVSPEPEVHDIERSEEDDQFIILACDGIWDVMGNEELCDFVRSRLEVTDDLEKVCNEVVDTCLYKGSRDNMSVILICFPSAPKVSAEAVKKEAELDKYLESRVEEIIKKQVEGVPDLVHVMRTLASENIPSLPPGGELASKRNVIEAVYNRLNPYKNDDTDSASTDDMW
Summary of the method: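 Mouse wild-type GST-PP2Cα fusion (1 µg) at rt in 0.1 M Tris-HCl pH 8.0, 2 mM DTT, with varied MnCl₂ or compound. Substrate 5 mM p-nitrophenyl phosphate, 30 min. Stopped with 0.5% SDS, A410. Triplicates, mean ± SD versus concentration.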

[2] = Activation of PDHP in absence of 5 mM Mn2+
Summary of the method: (§1)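 Triplicate wells. PDHP and PDH incubated 37 °C 30 min. NaF stop, then pyruvate-ADP and NAD/cocarboxylase/CoA mix, 2 min rt. Activity read as absorbance change at 340 nm; data pooled from two experiments with separately synthesized samples.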

[3] = target: T1, Protein phosphatase 1A (Mus musculus); experiment: Activation of mouse recombinant GST-tagged PP2Calpha assessed as phosphate release using octapeptide-phosphate substrate RRRRPp-TPA
Summary of the method: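 Mouse wild-type GST-PP2Cα fusion (2 µg) at rt in 0.1 M Tris-HCl pH 8.0, 2 mM DTT, with varied MnCl₂ or compound. Phosphopeptide RRRRPpTPA at 5 µM final, 15 min. Stopped with malachite green, 15 min color, A650. No-enzyme blanks subtracted; triplicates, mean ± SD versus concentration.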

[4] = Activation of PDHP in presence of 5 mM Mn2+; summary of the method: as §1

Activity [1]	Activity [2]	Activity [3]	Activity [4]	Compound
inactive	inactive	inactive	inactive	CO[C@@H]1[C@@H](O)[C@@H](O)[C@H](O)[C@H](O)[C@H]1C[C@@H]1O[C@H](CO)[C@H](O)[C@H](O)[C@H]1O
inactive	inactive	Active	Active	CO[C@@H]1[C@@H](O)[C@@H](O)[C@H](O)[C@H](O)[C@H]1O[C@@H]1O[C@H](CO)[C@H](O)[C@H](O)[C@H]1N
inactive	inactive	inactive	Active	CO[C@@H]1[C@@H](O)[C@@H](O)[C@H](O)[C@H](O)[C@H]1C[C@@H]1O[C@H](CO)[C@H](O)[C@H](O)[C@H]1N
